From PubChem BioAssay
SENP6 block – blocks the human protease SENP6; AID 2599; 1.8% of 330,000 active; Q9GZR1; Recombinant SENP6 catalytic domain, aminoluciferin luminescence; inhibition, % at 10 µM;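 active means inhibition above about 50% at the single tested dose, limit read from the data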
SENP8 block-1 – inhibitors of human SENP8 protease; Q96LD8; recombinant SENP8, Nedd8 substrate fluorescence; inhibition, % at 20 µM; 0.64% of 360,000 active; in the data active means inhibition mostly above about 40%, no sharp cut-off; inactive means mostly below about 27%
Target sequence (Q96LD8 whole entry, looked up): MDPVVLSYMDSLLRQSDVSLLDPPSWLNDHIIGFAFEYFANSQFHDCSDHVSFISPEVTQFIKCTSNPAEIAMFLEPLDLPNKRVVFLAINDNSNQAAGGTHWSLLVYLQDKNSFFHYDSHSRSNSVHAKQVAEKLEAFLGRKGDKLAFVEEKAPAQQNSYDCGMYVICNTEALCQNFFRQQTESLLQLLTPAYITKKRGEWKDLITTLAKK
Apaf1 inhib – inhibitors of human Apaf-1 apoptosome; O14727; 0.71% of 330,000 active; AID 489030; reconstituted apoptosome caspase-3 activity, DEVD-Rh110 fluorescence; inhibition, % at 20 µM; active means inhibition of at least 40% at 20 µM
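Medium: Hepes buffer, pH 7.5 / System: biochemical Apaf-1 apoptosome reconstitution / Measured by: Rh110 fluorescence, excitation 480 nm, emission 540 nm / Times: compound with Apaf-1, dATP, procaspase-3 30 min, then 50 min reaction, room temperature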
SENP8 block-2 – blocks the human protease SENP8. inhibition, % at 10 µM. purified SENP8, Z-RLRGG-aminoluciferin cleavage, luminescence. 1.2% of 330,000 active; in the data active means inhibition above about 50%
UBC13 inh – human UBC13 polyubiquitination inhibition. P61088. UBC13 polyubiquitin chain formation, TR-FRET. inhibition, % at 20 µM. 0.47% of 330,000 active. AID 485273; in the data active means inhibition above about 45%, passing the limit was not always enough; inconclusive means no clear call, values can overlap the other calls
Target sequence (P61088 whole entry, looked up): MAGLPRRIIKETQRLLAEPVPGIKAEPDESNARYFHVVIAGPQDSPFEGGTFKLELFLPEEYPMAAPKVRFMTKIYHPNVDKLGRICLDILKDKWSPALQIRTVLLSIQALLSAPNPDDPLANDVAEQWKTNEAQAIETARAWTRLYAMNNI
SENP7 block – SENP7 protease inhibition | recombinant SENP7, Z-RLRGG-aminoluciferin luminescence, 40 min | inhibition, % at 5 µM | Q9BQF6 | AID 434973 | 1.5% of 330,000 active;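 active means inhibition above about 50% at the single test dose, limit read from the data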
Target sequence (Q9BQF6 706-1050 limits assumed): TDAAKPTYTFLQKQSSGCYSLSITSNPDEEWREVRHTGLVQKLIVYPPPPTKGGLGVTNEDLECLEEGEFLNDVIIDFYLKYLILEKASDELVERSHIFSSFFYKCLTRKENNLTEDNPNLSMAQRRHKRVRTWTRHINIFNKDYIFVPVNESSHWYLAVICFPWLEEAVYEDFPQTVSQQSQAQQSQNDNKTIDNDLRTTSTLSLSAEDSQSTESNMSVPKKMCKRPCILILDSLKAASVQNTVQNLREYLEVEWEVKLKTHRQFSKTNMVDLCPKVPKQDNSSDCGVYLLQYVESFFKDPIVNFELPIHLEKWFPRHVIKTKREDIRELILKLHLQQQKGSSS
Casp3 UBC13 ctr – counter-screen for UBC13 inhibitors: human caspase-3 inhibition; Recombinant caspase-3, Caspase-Glo 3/7 luminescence, 60 min; 4% of 1,400 active; inhibition, % at 20 µM; shares compounds with UBC13 inh;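 active means mean inhibition across replicates above about 26%, limit read from the data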
UBC13 confirm – human UBC13 polyubiquitin inhibition, confirmed. shares compounds with UBC13 inh. UBC13 polyubiquitination, TR-FRET, biochemical. AID 488859. inhibition, % at 10 µM. 68% of 1,400 active; in the data active means inhibition above about 45%; inconclusive means no clear call, values can overlap the other calls
Apaf-1 inh conf – confirmation of Apaf-1 inhibitors; 25% of 1,800 active; AID 504614; reconstituted apoptosome, caspase-3 DEVD-Rh110 fluorescence; inhibition, % at 20 µM; shares compounds with Apaf1 inhib;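 active means mean inhibition of at least 40% at 20 µM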
Rh110 interf inh – counter-screen for Apaf-1 inhibitors: fluorescence interference | shares compounds with Apaf1 inhib | Rh110 fluorescence interference, quenched caspase reaction | activation (fluorescence interference), % at 20 µM | 1,800 tested, under 10 active | AID 504615;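 active means signal rise of 40% or more at 20 µM, treated as a fluorescence artifact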
Apaf1 inh interf – counter-screen for Apaf-1 inhibitors: fluorescence interference, dose response. shares compounds with Apaf1 inhib. fluorescence interference counterscreen, Apaf-1 assay format. IC50, µM. 460 tested, under 10 active; call rule not given here
Large screens that a line does not name were inactive (follow-up assays come after a bar, where shown). An excerpt weighted towards active compounds, which were near 3% of everything screened.

C1CCC(C(CC2CCCCN2)C2CCCCC2)CC1 (centres undefined)	Apaf1 inhib 61.1, UBC13 inh 80.2 | Casp3 UBC13 ctr inactive | UBC13 confirm 66.3 | Apaf-1 inh conf inactive | Rh110 interf inh inactive
Cc1cccc(N2CCN(C(=S)c3ccc4c(c3)OCO4)CC2)c1	none (no result: SENP6 block, Apaf1 inhib, SENP8 block-2, UBC13 inh, SENP7 block)
CO[C@H](C(=O)N(C)C[C@@H]1OCc2ccccc2-c2c(n(C)c3ccccc23)C(=O)N([C@H](C)CO)C[C@@H]1C)c1ccccc1	none (no result: SENP6 block, Apaf1 inhib, SENP8 block-2, UBC13 inh, SENP7 block)
CCOC(=O)C(C)N1c2cccc3cccc(c23)S1(=O)=O (centres undefined)	none (no result: SENP6 block, Apaf1 inhib, SENP8 block-2, UBC13 inh, SENP7 block)
NC[C@@H]1O[C@H](C23CC4CC(CC(C4)C2)C3)Cc2c1ccc(O)c2O	Apaf1 inhib 42.4, UBC13 inh 55.3 | Casp3 UBC13 ctr inactive | UBC13 confirm 53.5 | Apaf-1 inh conf inactive | Rh110 interf inh inactive
Cc1cc2nc(-c3ccc(SCc4ccc(C#N)cc4)nc3)[nH]c2cc1C	none
COc1ccc2nc(NC(=O)c3ccc(NS(=O)(=O)c4cccs4)cc3)sc2c1	none
C[C@H](CO)N1C[C@H](C)[C@H](CN(C)C(=O)NC2CCCCC2)Oc2ncc(Br)cc2C1=O	none (no result: SENP6 block, Apaf1 inhib, SENP8 block-2, UBC13 inh, SENP7 block)
CC[C@H](C)Cc1cn([C@@H](CCCCN)C(=O)NCCCCCCCCCCC(=O)N2CCNCC2)nn1	Apaf1 inhib 46, UBC13 inh 47 | Casp3 UBC13 ctr inactive | UBC13 confirm 45 | Apaf-1 inh conf inactive | Rh110 interf inh inactive
CCN(CC)c1ccc2cc(C(=O)c3cccs3)c(=O)oc2c1	none (no result: SENP6 block, Apaf1 inhib, SENP8 block-2, UBC13 inh, SENP7 block)
COc1ccccc1C(CNC(=O)CNC(=O)c1ccccc1Cl)N1CCCC1 (centres undefined)	Apaf1 inhib 61.3, UBC13 inh 50.9 | Casp3 UBC13 ctr inactive | UBC13 confirm 61.5 | Apaf-1 inh conf 43.1 | Rh110 interf inh inactive | Apaf1 inh interf inactive
COc1ccc(NC(=O)C(C2CC2)n2c(=O)c(-c3ccccc3)nc3ccccc32)cc1 (centres undefined)	none (no result: SENP6 block, Apaf1 inhib, SENP8 block-2, UBC13 inh, SENP7 block)
CCN(CC)CCOC(=O)c1ccc(N/C=C(/C#N)c2nc(-c3cccc(OC)c3)cs2)cc1	Apaf1 inhib 55, UBC13 inh 99 | Casp3 UBC13 ctr inactive | UBC13 confirm inactive | Apaf-1 inh conf inactive | Rh110 interf inh inactive
COC(=O)C[C@@H]1C=C[C@@H](NC(=O)CN(C)C)[C@@H](CO)O1	none (no result: SENP6 block, Apaf1 inhib, SENP8 block-2, UBC13 inh, SENP7 block)
OCCN1CCN(CCCN2c3ccccc3Sc3ccc(Cl)cc32)CC1	Apaf1 inhib 46, UBC13 inh 90 | Casp3 UBC13 ctr inactive | UBC13 confirm 99 | Apaf-1 inh conf inactive | Rh110 interf inh inactive
Cc1cc(/C=c2\sc3nc4ccccc4n3c2=O)c(C)n1-c1ccc(C(=O)O)cc1	none (no result: SENP6 block, Apaf1 inhib, SENP8 block-2, UBC13 inh, SENP7 block)
c1ccc(C2(CN3CCNC[C@H]3Cc3cccc4ccccc34)CC2)cc1	Apaf1 inhib 53, UBC13 inh 59 | Casp3 UBC13 ctr inactive | UBC13 confirm 48 | Apaf-1 inh conf inactive | Rh110 interf inh inactive
COc1ccc(NS(=O)(=O)c2cc(C(=O)N3CCC3)ccc2C)cc1	Apaf1 inhib 48, UBC13 inh 71 | Casp3 UBC13 ctr inactive | UBC13 confirm 77 | Apaf-1 inh conf inactive | Rh110 interf inh inactive
CCCC(=O)N1CCC1(C)C(=O)Nc1ncc(C(=O)OC)s1 (centres undefined)	none (no result: SENP6 block, Apaf1 inhib, SENP8 block-2, UBC13 inh, SENP7 block)
c1ccc2c(C[C@@H]3CNCCN3CCCCC3CCCCC3)cccc2c1	Apaf1 inhib 71, UBC13 inh 74 | Casp3 UBC13 ctr inactive | UBC13 confirm 61 | Apaf-1 inh conf inactive | Rh110 interf inh inactive
COc1ccc(Cl)cc1NC(=O)Nc1ccccc1C(N)=O	none
C#CCOCCOCCOCCNc1nc(N2CCN(C(=O)[C@H](Cc3cc4ccccc4[nH]3)n3cc([C@@H](N)CC(C)C)nn3)CC2)nc(N2CCN(C(=O)[C@H](Cc3cc4ccccc4[nH]3)n3cc([C@@H](N)CC(C)C)nn3)CC2)n1	Apaf1 inhib 71, UBC13 inh 106 | Casp3 UBC13 ctr inactive | UBC13 confirm 105 | Apaf-1 inh conf inactive | Rh110 interf inh inactive
C#CCOCCOCCOCCNc1nc(N2CCN(C(=O)CCCCCCCCCCNC(=O)[C@H](CCCCN)n3cc(C)nn3)CC2)nc(N2CCN(C(=O)CCCCCCCCCCNC(=O)[C@H](CCCN=C(N)N)n3cc(C[C@@H](C)CC)nn3)CC2)n1	Apaf1 inhib 75, UBC13 inh 123 (no result: SENP8 block-1) | Casp3 UBC13 ctr inactive | UBC13 confirm 127 | Apaf-1 inh conf 57 | Rh110 interf inh inactive | Apaf1 inh interf inactive
OC(c1ccccc1)(c1ccccc1)C1CCN(CCCOc2ccc3c(c2)CCCC3)CC1	none (no result: SENP6 block, Apaf1 inhib, SENP8 block-2, UBC13 inh, SENP7 block)
O=C(NCc1cccnc1)c1cc(C2CCCN(C(=O)c3cccs3)C2)on1 (centres undefined)	none (no result: SENP6 block, Apaf1 inhib, SENP8 block-2, UBC13 inh, SENP7 block)
Cc1ccc(-c2csc3nc4c5ccccc5c(NCCCN(C)C)nn4c(=O)c23)cc1	Apaf1 inhib 41.9, UBC13 inh 96.8 | Casp3 UBC13 ctr inactive | UBC13 confirm 100.5 | Apaf-1 inh conf 57.7 | Rh110 interf inh inactive | Apaf1 inh interf inactive
Nc1cccc2c1nnn2C1OC(CO)C(O)C(O)C1O (centres undefined)	none
C#CCOCCOCCOCCNc1nc(N2CCN(C(=O)[C@H](CCC(=O)O)n3cc([C@@H](N)[C@H](C)CC)nn3)CC2)nc(N2CCN(C(=O)[C@H](CCCCN)n3cc([C@@H](N)CC(N)=O)nn3)CC2)n1	none
